An excerpt weighted towards active compounds, which were near 2.9% of everything screened.
Tn6 DDE FP: DD(E)-Tn6 binding inhibition, primary FP screen | P02675 | inhibition, % at 8.3 µM | Fibrin DD(E) TRITC-Tn6 fluorescence polarization displacement | actives 0.21% (n = 370,000);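 active = inhibition above a per-campaign cutoff: mean of compounds within control limits plus 3 SD, cut at about 15% in these data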
CRFR2-BP antag: CRF-BP/CRF-R2 complex antagonism. HEK293 CRF-R2/CRF-BP, CRF-induced calcium fluorescence. inhibition, % at 11.8 µM. actives 0.59% (n = 350,000);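 active = inhibition of the ligand-induced calcium signal above about 50% at the single tested concentration, limit read from the data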
NRP1-CendR mod: alters CendR peptide binding to human NRP-1 | O14786 | FAM-RPARPAR peptide binding to NRP-1, fluorescence polarization | inhibition, % at 25 µM | actives 0.85% (n = 360,000) | AID 602438;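 active = inhibition or corrected inhibition above about 18%, plus a signal ratio from 0.5 to 1.5, limit read from the data, passing the limit was not always enough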
Target sequence (O14786 whole entry, looked up): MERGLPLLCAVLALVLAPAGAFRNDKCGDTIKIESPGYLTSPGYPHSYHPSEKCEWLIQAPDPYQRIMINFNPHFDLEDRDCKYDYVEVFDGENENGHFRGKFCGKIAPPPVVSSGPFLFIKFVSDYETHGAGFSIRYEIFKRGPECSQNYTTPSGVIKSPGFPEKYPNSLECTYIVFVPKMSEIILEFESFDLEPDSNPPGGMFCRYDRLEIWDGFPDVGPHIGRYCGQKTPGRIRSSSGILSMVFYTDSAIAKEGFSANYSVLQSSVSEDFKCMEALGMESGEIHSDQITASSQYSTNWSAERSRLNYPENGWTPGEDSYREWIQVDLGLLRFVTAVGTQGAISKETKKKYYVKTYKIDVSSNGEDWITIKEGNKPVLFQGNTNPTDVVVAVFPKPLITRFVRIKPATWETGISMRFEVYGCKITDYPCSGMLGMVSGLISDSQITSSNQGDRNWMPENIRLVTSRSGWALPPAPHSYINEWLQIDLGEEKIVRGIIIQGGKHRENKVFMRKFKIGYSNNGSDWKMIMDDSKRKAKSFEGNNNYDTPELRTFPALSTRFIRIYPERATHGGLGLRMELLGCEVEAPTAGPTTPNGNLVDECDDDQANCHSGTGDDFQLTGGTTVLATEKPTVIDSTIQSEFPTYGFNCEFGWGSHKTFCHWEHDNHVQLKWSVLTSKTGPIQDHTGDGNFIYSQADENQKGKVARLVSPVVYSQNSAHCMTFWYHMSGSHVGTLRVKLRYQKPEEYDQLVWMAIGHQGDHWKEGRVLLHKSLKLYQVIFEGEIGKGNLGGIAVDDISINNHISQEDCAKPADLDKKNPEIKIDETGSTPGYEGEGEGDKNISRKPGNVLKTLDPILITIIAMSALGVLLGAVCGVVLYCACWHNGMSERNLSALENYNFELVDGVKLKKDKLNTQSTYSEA
DDE Tn7 FP inh: inhibitors of Tn7 peptide binding to human fibrin DD(E); inhibition, % at 8.3 µM; FP displacement of FITC-Tn7 peptide from fibrin DD(E); 0% = median of compound wells per plate; actives 0.13% (n = 370,000); P02675;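 active = inhibition above the mean of compounds falling within the control limits plus 3 SD of them, cut at about 14% in these data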
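Assay system: Human fibrin DD(E) protein | Medium: Tris buffer with calcium and detergent, pH 7.8 | Reagent: 0.1 µM fluorescent Tn7 | Compound dosing: Single point at 8.3 µM | Times: 10 min preincubation, 3 h with tracer, room temperature | Detection: Fluorescence polarization of the labelled Tn7 tracer | Controls: Aha-Tn7 high control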
proKLK7 act: activates the human kallikrein-7 zymogen. P49862. purified proKLK7, EDANS-DABCYL substrate fluorescence; 100% is mature enzyme control, 0% vehicle. activation, % at 7 µM. actives 0.9% (n = 370,000). AID 652039;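 active = activation above the mean of all tested compounds plus 3 SD, computed per campaign excluding outliers beyond control limits, cut at about 13% in these data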
CRFR2-BP ag: CRF-BP/CRF-R2 complex agonism | HEK293 CRF-R2/CRF-BP, calcium dye fluorescence (FLIPR); percent of saturating CRF peptide response | activation, % at 13.2 µM | actives 0.46% (n = 350,000);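 active = activation of at least 50%, plus an integration ratio under a set limit after plate pattern correction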
Hits are given with their value; i = inactive; nt = no result shown.

SMILES	Tn6 DDE FP	CRFR2-BP antag	NRP1-CendR mod	DDE Tn7 FP inh	proKLK7 act	CRFR2-BP ag
CC(C)(C)c1ccc(C(=O)N2CCC(=O)N(C(CO)Cc3ccccc3)CC2)cc1 (stereo not drawn)	i	i	i	i	i	51
Cc1ccc(-c2ccc(=O)n(Cc3cc(C)ccc3C)n2)cc1	i	123.3	i	i	i	i
CC1(C)Oc2ccc(C(=O)N3CCCC3)cc2NC1=O	i	nt	nt	i	i	nt
CC(C)(C)OC(=O)N1CCC(NC(=O)c2[nH]cnc2C(=O)Nc2cccc(Cl)c2)CC1	i	i	32.9	i	i	i
CCc1cc(=O)oc2c3c(cc(OCC(=O)NCc4ccncc4)c12)OC(C)(C)CC3	i	i	i	i	i	i
COCCNC(=S)N(CCc1c(C)[nH]c2ccc(Cl)cc12)Cc1cccs1	i	i	i	i	i	i
O=C(Cn1ncc2c([nH]c3ccccc32)c1=O)NCC1CCN(Cc2ccccc2F)CC1	i	70.2	i	i	i	i
Cc1cccc(C)c1OCCCN1CCCC1	i	i	i	i	i	i
CNc1cccc(-c2ccc(C(=O)N3CCOCC3)cc2)n1	i	nt	i	i	i	nt
CC(=O)OCC1OC(n2cc(F)c(=O)[nH]c2=O)C(OC(C)=O)C1OC(C)=O (stereo not drawn)	i	i	i	i	i	i
COc1ccc(N2CCN(CCCNC(=O)CCc3cccc(Cl)c3)CC2)cc1	i	nt	nt	i	i	nt
COc1ccc(NC(=O)c2nc[nH]c2C(=O)N2CCC(C)CC2)cc1	i	i	25	i	i	i
O=C(Oc1ccc2c3c(c(=O)oc2c1)CCCC3)c1cccs1	i	i	i	i	i	i
CCOc1cc2c(cc1C=O)OC(C)C2 (stereo not drawn)	i	i	i	i	i	i
O=C(COC(=O)c1ccc(F)c([N+](=O)[O-])c1)NC(=O)NCc1ccccc1	i	i	22	i	i	i
Clc1ccccc1-c1cccc2nccn12	i	nt	i	i	i	nt
CC(C)N1CCc2c(sc(NC(=O)c3cc4cc([N+](=O)[O-])ccc4s3)c2C(N)=O)C1	i	i	i	i	i	133.6
COCCN1Cc2cc(C(=O)OC)c3c(c2C1=O)c1cc(F)ccc1n3C(=O)c1ccccc1	i	nt	nt	i	i	nt
O=S(=O)(c1cccc2ccccc12)N1CCSC1	i	i	30	i	i	i
CC(=O)N[C@@H]1C[C@@H]2O[C@H](CO)CC[C@@H]2O[C@@H]1CCc1ccc(-c2ccc(F)cc2)cc1	i	nt	nt	i	i	nt
FC(F)(F)c1cnc(NNC(=S)Nc2ccc(Cl)cc2)c(Cl)c1	i	i	i	i	i	51.9
CCOC(=O)[C@@]12CCCC3=C1N(CCC3)C(=O)[C@H]2CC(=O)NCc1cccs1	i	nt	nt	i	i	nt
CC(=O)c1ccc2c3c(cccc13)C(=O)N(c1c(C)nn(C)c1C)C2=O	i	i	i	i	i	i
COC(=O)C(CC(=O)c1cccc(OC)c1)c1ccc(F)cc1 (stereo not drawn)	i	55	i	i	i	i
Cc1ccc(-n2c(-c3ccco3)nc3c(cnn3-c3ccc(C)cc3)c2=O)cc1	i	i	35	i	i	i
SMILES	Tn6 DDE FP	CRFR2-BP antag	NRP1-CendR mod	DDE Tn7 FP inh	proKLK7 act	CRFR2-BP ag
CCCCCCc1cc2cc(C(=O)NCc3ccccc3)c(=N)oc2cc1O	i	i	i	i	i	175
O=C1CCC(C(=O)Nc2ccccc2N2CCOCC2)=NN1	i	67.1	i	i	i	i
CCOc1ccc(S(=O)(=O)N2CCN(C(=O)c3cccnc3)CC2)cc1	i	i	i	i	i	i
O=C(c1ccc(-c2cccc(Cl)c2)o1)N1CCN(c2ccc([N+](=O)[O-])cc2)CC1	i	i	29	i	i	i
CCCN(CCC)CCCNC(=O)c1cc2cc3ccc(OC)cc3nc2o1	i	i	i	i	61.4	i
COc1ccccc1Nc1nc(-c2c(C)[nH]c3ccccc23)cs1	i	i	i	i	i	i
O=C1/C(=C/c2ccc(O)cc2)SC(=S)N1Cc1cccnc1	i	i	i	i	i	106.6
COc1cc2c(cc1[N+](=O)[O-])-c1ccc([N+](=O)[O-])cc1C2	i	nt	i	i	i	nt
CC(=O)Nc1ccc2c(c1)Cc1cc(N3C(=O)C=CC3=O)ccc1-2	i	i	i	i	i	51.2
CCOCCCN(Cc1cc2cc(C)cc(C)c2[nH]c1=O)C(=O)N(CC)CC	i	52	i	i	i	i
CCCNC(=O)Cn1c(=O)/c(=C/c2ccc(-c3ccc([N+](=O)[O-])cc3)o2)s/c1=C\C(=O)C(C)(C)C	i	i	i	i	i	165
CN(C)CCCNC(=O)c1ccccc1Oc1ccccc1	i	59	i	i	i	i
Clc1ccc(-c2ccc(C=Nc3ccc(N4CCOCC4)cc3)o2)c(Cl)c1	i	i	i	i	i	210
Cc1ccc(CN2C(=O)c3ccccc3NC2c2ccccn2)cc1 (stereo not drawn)	i	i	i	i	i	i
O=C(Cn1cnc2c(NC(=O)OCc3ccccc3)ncnc21)NCCN1CCOCC1	i	i	28.9	i	i	i
COc1ccc(N2Cc3cccc(C(=O)NC(C)CCc4ccco4)c3C2=O)cc1 (stereo not drawn)	i	i	i	i	i	i
CC(C)[C@H](NC(=O)c1ccco1)C(=O)N1CCC[C@H]1C(=O)NCc1ccccc1	i	nt	nt	i	i	nt
CC(NCc1ccco1)C(=O)N1CCOCC1 (stereo not drawn)	i	nt	nt	i	i	nt
C=CCn1nc(-c2ccccc2)cc1C(=O)OCC	i	i	28	i	i	i
Cc1ccccc1CNC(=O)c1cccc2c1C(=O)N(Cc1cccnc1)C2	i	nt	nt	i	i	nt
C[C@@H](NC(=O)c1nc[nH]c1C(=O)NCCCCCNC(=O)OC(C)(C)C)c1ccccc1	i	i	i	i	i	i
O=C1CCC[C@H]2C[C@H](NCc3cccc(F)c3)CC[C@]23CCCN13	i	nt	nt	i	nt	nt
CCOc1ccc(OCCC(=O)OCC(=O)c2c(N)n(CC(C)C)c(=O)n(C)c2=O)cc1	i	i	i	i	i	i
Cc1c(O)c(CN2CCCC2)cc2c1oc(=O)c1ccccc12	i	i	i	i	i	i
COc1ccc(-c2c(Cc3ccccc3)nc(NC(=O)c3ccccc3)n2C)cc1	i	nt	nt	i	i	nt
COc1ccccc1C(=O)N1CCC2CCN(C(=O)OC(C)(C)C)C2C1 (stereo not drawn)	i	nt	nt	i	i	nt
